Test results from ChEMBL document CHEMBL2057102, “Aminothienopyridazine inhibitors of tau aggregation: evaluation of structure-activity relationship leads to selection of candidates with desirable in vivo properties” (Bioorg Med Chem, 2012).

What was measured:
[1] = Inhibition of heparin-induced alexa red-labelled tau K18PL mutant aggregation after 6 hrs by thioflavin-T fluorescence assay; design: species or system Homo sapiens
Outline: (§1)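 Heparin-induced fibrillization of tau K18 fragment (residues 244–369) carrying P301L, with tau at 20 μM in sodium acetate buffer. Fibril formation was read by thioflavin-T fluorescence. IC50 came from sigmoidal fitting of concentration-response data, each concentration in triplicate. Values are from a single fit, or the mean of 2 or more analyses where marked.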

[2] = organism: Homo sapiens; assay: Inhibition of heparin-induced alexa red-labelled tau K18PL mutant aggregation after 6 hrs by thioflavin-T fluorescence assay relative to control; outline: as §1
[3] = organism: Homo sapiens; assay: Inhibition of heparin-induced tau K18PL mutant aggregation assessed as soluble tau fragment level at 50 uM after 5 days by SDS-PAGE analysis
Outline: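 Secondary centrifugation assay. Heparin-induced K18 P301L tau fibrillization mixtures with compound at 50 μM were centrifuged. Soluble and insoluble fractions were analysed by SDS-PAGE to give the percentage of tau remaining soluble.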

[4] = Drug uptake in B6C3F1 mouse brain at 5 mg/kg, ip after 1 hr; assay type: ADME, organism-based; design: dose 5 mg/kg, route intraperitoneal; settings: B6C3F1, mouse, brain, read-out: Drug uptake
Outline: (§2)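 Single i.p. dose of 5 mg/kg, sacrifice 1 h later. Perfused brain hemispheres were homogenized in 10 mM ammonium acetate pH 5.7 (50% w/v). EDTA plasma was taken. Brain homogenate or plasma was extracted with acetonitrile and analysed by LC-MS/MS (MRM) against matrix standard curves. Brain-to-plasma ratio was taken from total levels.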

[5] = Drug uptake in B6C3F1 mouse plasma at 5 mg/kg, ip after 1 hr; assay type: ADME, organism-based; design: dose 5 mg/kg, route intraperitoneal; settings: B6C3F1, mouse, plasma; outline: as §2
[6] = test system: Brain; assay: Fraction unbound in mouse brain homogenate at 1 uM after 5 hrs by equilibrium dialysis; assay type: ADME, tissue-based
Outline: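 Rapid equilibrium dialysis. Compound at 1 μM in mouse plasma or brain homogenate, each diluted threefold with 100 mM sodium phosphate pH 7.4. Triplicate samples dialysed against the same buffer for 5 h at 37 °C with shaking. Both sides were matrix-matched, extracted with acetonitrile and run by LC-MS/MS. fu is buffer response over sample response; brain fu was corrected for tissue dilution.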

[7] = Oral bioavailability in B6C3F1 mouse at 10 mg/kg at 1 hr; assay type: ADME, organism-based; settings: in vivo
[8] = AUC (0.5 to 16 hrs) in B6C3F1 mouse brain at 5 mg/kg, ip; assay type: ADME, organism-based; design: time 0.5-16 hr, dose 5 mg/kg, route intraperitoneal
Outline: (§3)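 Mice given 5 mg/kg i.p. (n = 3 per time point) and sacrificed at times from 0.5 to 16 h after dosing. Perfused brain hemispheres were homogenized in 10 mM ammonium acetate pH 5.7 (50% w/v). Plasma came from EDTA blood. Samples were extracted with acetonitrile and quantified by LC-MS/MS (MRM, positive ESI) against matrix standard curves by linear regression.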

[9] = AUC (0.5 to 16 hrs) in B6C3F1 mouse plasma at 5 mg/kg, ip; assay type: ADME, organism-based; design: time 0.5-16 hr, dose 5 mg/kg, route intraperitoneal; outline: as §3
[10] = Ratio of drug level in brain to plasma in B6C3F1 mouse at 5 mg/kg, ip after 16 hrs; assay type: ADME, organism-based; design: dose 5 mg/kg, route intraperitoneal; settings: read-out: BPR; outline: as §3
[11] = Ratio of unbound fraction in brain to plasma in B6C3F1 mouse at 5 mg/kg, ip after 16 hrs; assay type: ADME, organism-based; design: dose 5 mg/kg, route intraperitoneal; settings: in vivo; outline: as §3
[12] = test system: Brain; assay: Clearance in B6C3F1 mouse brain at 5 mg/kg, ip after 16 hrs; assay type: ADME, organism-based; design: dose 5 mg/kg, route intraperitoneal; settings: in vivo; outline: as §3
[13] = Clearance in B6C3F1 mouse plasma at 5 mg/kg, ip after 16 hrs; assay type: ADME, organism-based; design: dose 5 mg/kg, route intraperitoneal; outline: as §3
[14] = Half life in B6C3F1 mouse plasma at 5 mg/kg, ip after 16 hrs; assay type: ADME, organism-based; design: dose 5 mg/kg, route intraperitoneal; outline: as §3
[15] = test system: Plasma; assay: Volume of distribution in B6C3F1 mouse plasma at 5 mg/kg, ip after 16 hrs; assay type: ADME, organism-based; design: dose 5 mg/kg, route intraperitoneal; settings: in vivo; outline: as §3
[16] = Plasma concentration in B6C3F1 mouse at 10 mg/kg, po at 1 hr; assay type: ADME, organism-based; design: dose 10 mg/kg, route oral
[17] = Plasma concentration in B6C3F1 mouse at 5 mg/kg, ip at 1 hr; assay type: ADME, organism-based; design: dose 5 mg/kg, route intraperitoneal; outline: as §2
[18] = test system: Mus musculus; assay: Toxicity in B6C3F1 mouse assessed as adverse effects up to 100 mg/kg, po; assay type: organism-based; design: dose 100 mg/kg, route oral; settings: in vivo
[19] = test system: Mus musculus; assay: Toxicity in B6C3F1 mouse assessed as mild and transient lethargy at 100 mg/kg, po; assay type: organism-based; design: dose 100 mg/kg, route oral; settings: in vivo
[20] = test system: Mus musculus; assay: Toxicity in B6C3F1 mouse assessed as adverse event at 50 mg/kg, po administered in water qd for 1 month; assay type: organism-based; design: dose 50 mg/kg, route oral; settings: in vivo
Outline: (§4)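 Female B6C3F1 mice, 2 months old (n = 5 per group), dosed for 1 month via drinking water containing 3% PEG400 and 0.5% methylcellulose. Dose equivalent 50 mg/kg/day, assuming about 5 ml water per mouse per day. Vehicle controls were included and water intake was monitored. At the end, body weight was taken, then perfusion, organ weights (heart, liver, kidney, spleen, brain) and complete blood counts.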

[21] = test system: Mus musculus; assay: Toxicity in B6C3F1 mouse assessed as adverse effects at 50 mg/kg, po administered qd for 1 month; assay type: organism-based; design: dose 50 mg/kg, route oral; settings: in vivo; outline: as §4
[22] = test system: Mus musculus; assay: Toxicity in B6C3F1 mouse assessed as body weight loss at 50 mg/kg, po administered in water qd for 1 month relative to control; assay type: organism-based; design: dose 50 mg/kg, route oral; settings: in vivo; outline: as §4
[23] = test system: Mus musculus; assay: Toxicity in B6C3F1 mouse assessed as change in heart weight at 50 mg/kg, po administered in water qd for 1 month; assay type: organism-based; design: dose 50 mg/kg, route oral; settings: in vivo; outline: as §4
[24] = test system: Mus musculus; assay: Toxicity in B6C3F1 mouse assessed as change in liver weight at 50 mg/kg, po administered in water qd for 1 month; assay type: organism-based; design: dose 50 mg/kg, route oral; settings: in vivo; outline: as §4
[25] = test system: Mus musculus; assay: Toxicity in B6C3F1 mouse assessed as change in kidney weight at 50 mg/kg, po administered in water qd for 1 month; assay type: organism-based; design: dose 50 mg/kg, route oral; settings: in vivo; outline: as §4
[26] = test system: Mus musculus; assay: Toxicity in B6C3F1 mouse assessed as change in spleen weight at 50 mg/kg, po administered in water qd for 1 month; assay type: organism-based; design: dose 50 mg/kg, route oral; settings: in vivo; outline: as §4
[27] = test system: Mus musculus; assay: Toxicity in B6C3F1 mouse assessed as change in brain weight at 50 mg/kg, po administered in water qd for 1 month; assay type: organism-based; design: dose 50 mg/kg, route oral; settings: in vivo; outline: as §4
[28] = test system: Mus musculus; assay: Toxicity in B6C3F1 mouse assessed as change in RBC count at 50 mg/kg, po administered in water qd for 1 month; assay type: organism-based; design: dose 50 mg/kg, route oral; settings: in vivo; outline: as §4
[29] = test system: Mus musculus; assay: Toxicity in B6C3F1 mouse assessed as change in WBC count at 50 mg/kg, po administered in water qd for 1 month; assay type: organism-based; design: dose 50 mg/kg, route oral; settings: in vivo; outline: as §4
[30] = test system: Mus musculus; assay: Toxicity in B6C3F1 mouse assessed as change in lymphocyte count at 50 mg/kg, po administered in water qd for 1 month; assay type: organism-based; design: dose 50 mg/kg, route oral; settings: in vivo; outline: as §4
[31] = test system: Mus musculus; assay: Toxicity in B6C3F1 mouse assessed as change in neutrophil count at 50 mg/kg, po administered in water qd for 1 month; assay type: organism-based; design: dose 50 mg/kg, route oral; settings: in vivo; outline: as §4
[32] = Drug uptake in B6C3F1 mouse brain at 50 mg/kg, po administered qd in drinking water for 3 days; assay type: ADME, organism-based; design: dose 50 mg/kg, route oral; settings: read-out: Drug uptake
Outline: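 Brain levels were measured after 3 days. Perfused brain hemispheres were homogenized in 10 mM ammonium acetate, pH 5.7 (50% w/v), extracted with acetonitrile, and analysed by LC-MS/MS (MRM) against brain-homogenate standard curves. Free level was calculated from the equilibrium-dialysis brain unbound fraction.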

[33] = test system: Brain; assay: Free AUC (0.5 to 16 hrs) in B6C3F1 mouse brain at 5 mg/kg, ip; assay type: ADME, organism-based; design: dose 5 mg/kg, route intraperitoneal; settings: in vivo; outline: as §3
[34] = test system: Plasma; assay: Free AUC (0.5 to 16 hrs) in B6C3F1 mouse plasma at 5 mg/kg, ip; assay type: ADME, organism-based; design: dose 5 mg/kg, route intraperitoneal; settings: in vivo; outline: as §3
[35] = test system: Mus musculus; assay: Ratio of drug level in brain to plasma in B6C3F1 mouse at 5 mg/kg, ip after 1 hr

Nc1scc2c(C(=O)NC3CC3)nn(-c3ccc(F)cc3)c(=O)c12
IC50 [1]: 2.5 µM | Imax [2]: 88% | inhibition [3]: 78% | concentration at 1 h [4]: 670 ng/g | concentration at 1 h [5]: 0.61 µg/mL | Fu [6]: 4.3% | bioavailability [7]: 60% | AUC(0-t) [8]: 4.51 µg·h/mL | AUC(0-t) [9]: 2.35 µg·h/mL | Kp at 16 h [10]: 1.9 | BPR [11]: 1.2 | CL [12]: 50 mL/h | CL/F [13]: 1.31 mL/min | half-life [14]: 2.2 h | Vd [15]: 246 mL | concentration at 1 h [16]: 0.832 µg/mL | concentration at 1 h [17]: 0.61 µg/mL | Activity [18]: Non-toxic | Activity [19]: Toxic | Activity [20]: Non-toxic | Activity [21]: Non-toxic | Activity [22]: Non-toxic | Activity [23]: Non-toxic | Activity [24]: Non-toxic | Activity [25]: Non-toxic | Activity [26]: Non-toxic | Activity [27]: Non-toxic | Activity [28]: Non-toxic | Activity [29]: Non-toxic | Activity [30]: Non-toxic | Activity [31]: Non-toxic | concentration at 72 h [32]: 0.139 µM | fAUC [33]: 0.195 µg·h/mL | fAUC [34]: 0.162 µg·h/mL | BPR [35]: 1.09
